# Active and inactive are the calls of the source. No cut-off for these calls is given here.
# Assays:
# PC-12 [1] = experiment: Potentiation of NGF-induced neurite outgrowth-promotion in rat PC12 cells assessed as increase in neurite length at 30 uM incubated for 4 days in presence of 0.5 ng/mL NGF (reference value: 21.1 micrometer); format: functional
# PC-12 [2] = experiment: Potentiation of NGF-induced neurite outgrowth-promotion in rat PC12 cells at 1 to 30 uM incubated for 4 days in presence of 0.5 ng/mL NGF; format: functional, cell-based
# PC-12 [3] = experiment: Effect on cell morphology in rat PC12 cells at 1 to 30 uM incubated for 4 days in absence of NGF; format: functional, cell-based
# Outline: (§1)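 PC12 cells seeded at 8 × 10^3 cells/cm2 in DMEM + 10% HS, 5% FBS, penicillin/streptomycin, 37 °C, 5% CO2, 24 h. Medium then switched to DMEM + 2% HS, 1% FBS and test samples added without NGF. After 4 days, cells fixed in 4% paraformaldehyde−PBS, stained with methylene blue, and morphology examined by phase-contrast microscopy. Triplicate wells.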
# PC-12 [4] = experiment: Potentiation of NGF-induced neurite outgrowth-promotion in rat PC12 cells assessed as increase in neurite length at 1 to 30 uM incubated for 4 days in presence of 0.5 ng/mL NGF (reference value: 21.1 micrometer); format: functional, cell-based
# PC-12 [5] = experiment: Potentiation of NGF-induced neurite outgrowth-promotion in rat PC12 cells assessed as increase in neurite length at 10 uM incubated for 4 days in presence of 0.5 ng/mL NGF (reference value: 21.1 micrometer); format: functional
# PC-12 [6] = experiment: Potentiation of NGF-induced neurite outgrowth-promotion in rat PC12 cells assessed as increase in neurite length at 1 uM incubated for 4 days in presence of 0.5 ng/mL NGF (reference value: 21.1 micrometer); format: functional
# PC-12 [7] = experiment: Potentiation of NGF-induced neurite outgrowth-promotion in rat PC12 cells at 1 uM incubated for 4 days in presence of 0.5 ng/mL NGF; format: functional, cell-based
# PC-12 [8] = experiment: Potentiation of NGF-induced neurite outgrowth-promotion in rat PC12 cells at 10 uM incubated for 4 days in presence of 0.5 ng/mL NGF; format: functional, cell-based
# PC-12 [9] = experiment: Toxicity in NGF-stimulated rat PC12 cells at > 30 uM incubated for 4 days in presence of 0.5 ng/mL NGF; format: cell-based; conditions: pc-12, 96 h
# Outline: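 PC12 cells grown 24 h in DMEM + 10% HS/5% FBS, then exposed for 4 days to test samples with 0.5 ng/mL NGF in DMEM + 2% HS/1% FBS. After fixing in 4% paraformaldehyde−PBS and methylene blue staining, cells were examined under phase-contrast microscopy.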
# PC-12 [10] = experiment: Effect on cell morphology in rat PC12 cells at 1 to 10 uM incubated for 4 days in absence of NGF; format: functional, cell-based; outline: as §1
Compound,Activity (PC-12 [1]),Activity (PC-12 [2]),Activity (PC-12 [3]),Activity (PC-12 [4]),Activity (PC-12 [5]),Activity (PC-12 [6]),Activity (PC-12 [7]),Activity (PC-12 [8]),Activity (PC-12 [9]),Activity (PC-12 [10])
CC1(C)CC[C@]2(CC[C@]3(C)C(=CC[C@@H]4[C@@]5(C)C[C@@H](O)[C@H](OC(=O)/C=C/c6ccc(O)cc6)[C@@](C)(CO)[C@@H]5CC[C@]43C)[C@H]2O)C1 (relative stereo),41.9 um,Dose-dependent effect,inactive,Dose-dependent effect,33.5 um,27.6 um,–,–,–,–
COc1cc(/C=C/C(=O)O[C@H]2[C@H](O)C[C@@]3(C)[C@@H](CC[C@]4(C)[C@@H]3CC=C3[C@@H](O)[C@@]5(CCC(C)(C)C5)CC[C@]34C)[C@]2(C)CO)ccc1O (relative stereo),55.1 um,Dose-dependent effect,inactive,Dose-dependent effect,42 um,32.1 um,–,–,–,–
COc1cc(/C=C\C(=O)O[C@H]2[C@H](O)C[C@@]3(C)[C@@H](CC[C@]4(C)[C@@H]3CC=C3[C@@H](O)[C@@]5(CCC(C)(C)C5)CC[C@]34C)[C@]2(C)CO)ccc1O (relative stereo),55.1 um,Dose-dependent effect,inactive,Dose-dependent effect,42 um,32.1 um,–,–,–,–
CC1(C)CC[C@]2(CC[C@]3(C)C(=CC[C@@H]4[C@@]5(C)C[C@@H](O)[C@H](OC(=O)/C=C\c6ccc(O)cc6)[C@@](C)(CO)[C@@H]5CC[C@]43C)[C@H]2O)C1 (relative stereo),41.9 um,Dose-dependent effect,inactive,Dose-dependent effect,33.5 um,27.6 um,–,–,–,–
CC1(C)CC[C@]2(CC[C@]3(C)C(=CC[C@@H]4[C@@]5(C)C[C@@H](O)[C@H](O)[C@@](C)(CO)[C@@H]5CC[C@]43C)[C@H]2O)C1,–,–,–,Dose-dependent effect,33.1 um,22.9 um,Active,Active,Toxic,inactive

# Source: ChEMBL document CHEMBL2086243, “Spirocyclic nortriterpenoids with NGF-potentiating activity from the fruits of Leonurus heterophyllus” (J Nat Prod, 2012)
